ChEMBL document CHEMBL4130535, “Aquilanols A and B, Macrocyclic Humulene-Type Sesquiterpenoids from the Agarwood of Aquilaria malaccensis” (2017)
Converted amounts (≈) assume the structure as drawn.

Tests used:
[1] = system: Salmonella typhimurium; assay: Antibacterial activity against Salmonella enterica ATCC 14028 after 24 hrs; type: functional, Salmonella enterica subsp. enterica serovar Typhimurium; settings: ATCC 14028, 24 h
Summary of the method: (§1)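 MIC determination, following a previously reported method, against the listed Gram-positive and Gram-negative ATCC strains.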

[2] = system: Escherichia coli; assay: Antibacterial activity against Escherichia coli ATCC 25922 after 24 hrs; type: functional; settings: ATCC 25922, 24 h; summary of the method: as §1
[3] = system: Staphylococcus aureus; assay: Antibacterial activity against Staphylococcus aureus ATCC 25923 after 24 hrs; type: functional; settings: ATCC 25923, 24 h; summary of the method: as §1
[4] = system: Trichophyton rubrum; assay: Antifungal activity against Trichophyton rubrum NBRC 9185 after 48 to 72 hrs; type: functional
Summary of the method: (§2)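 MIC determination, following a previously reported method, against the listed fungal strains, with amphotericin B as the positive control.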

[5] = system: Enterococcus faecium; assay: Antibacterial activity against Enterococcus faecium ATCC 19434 after 24 hrs; type: functional; settings: ATCC 19434, 24 h; summary of the method: as §1
[6] = system: Aspergillus fumigatus; assay: Antifungal activity against Aspergillus fumigatus HIC 6094 after 48 to 72 hrs; type: functional; summary of the method: as §2
[7] = system: Candida albicans; assay: Antifungal activity against Candida albicans ATCC 10231 after 48 to 72 hrs; type: functional; summary of the method: as §2
[8] = system: Klebsiella pneumoniae; assay: Antibacterial activity against Klebsiella pneumoniae ATCC 10031 after 24 hrs; type: functional; settings: ATCC 10031, 24 h; summary of the method: as §1
[9] = system: Enterococcus faecalis; assay: Antibacterial activity against Enterococcus faecalis ATCC 19433 after 24 hrs; type: functional; settings: ATCC 19433, 24 h; summary of the method: as §1
[10] = system: Trichophyton mentagrophytes; assay: Antifungal activity against Trichophyton mentagrophytes IFM 40996 after 48 to 72 hrs; type: functional; summary of the method: as §2

Row | MIC [1] [µM] | MIC [2] [µM] | MIC [3] [µM] | MIC [4] [µM] | MIC [5] [µM] | MIC [6] [µM] | MIC [7] [µM] | MIC [8] [µM] | MIC [9] [µM] | MIC [10] [µM] | Compound
1 | 430 to 580 (≈ 107 to 144 µg/mL) | 430 to 580 (≈ 107 to 144 µg/mL) | 430 to 580 (≈ 107 to 144 µg/mL) | 430 to 580 (≈ 107 to 144 µg/mL) | 430 to 580 (≈ 107 to 144 µg/mL) | 430 to 580 (≈ 107 to 144 µg/mL) | 430 to 580 (≈ 107 to 144 µg/mL) | 430 to 580 (≈ 107 to 144 µg/mL) | 430 to 580 (≈ 107 to 144 µg/mL) | 430 to 580 (≈ 107 to 144 µg/mL) | C=C1[C@@H](O)[C@]23CC[C@H](C)[C@@H]2C[C@@]1(O)C(=O)C=C3C
2 | 430 to 580 (≈ 120 to 161 µg/mL) | 430 to 580 (≈ 120 to 161 µg/mL) | 430 to 580 (≈ 120 to 161 µg/mL) | 430 to 580 (≈ 120 to 161 µg/mL) | 430 to 580 (≈ 120 to 161 µg/mL) | 430 to 580 (≈ 120 to 161 µg/mL) | 430 to 580 (≈ 120 to 161 µg/mL) | 430 to 580 (≈ 120 to 161 µg/mL) | 430 to 580 (≈ 120 to 161 µg/mL) | 430 to 580 (≈ 120 to 161 µg/mL) | COC(=O)[C@H]1C[C@]23CC[C@H](C)[C@@H]2C[C@@]1(O)C(=O)C=C3C
3 | 430 to 580 (≈ 99.9 to 135 µg/mL) | 430 to 580 (≈ 99.9 to 135 µg/mL) | 430 to 580 (≈ 99.9 to 135 µg/mL) | 430 to 580 (≈ 99.9 to 135 µg/mL) | 430 to 580 (≈ 99.9 to 135 µg/mL) | 430 to 580 (≈ 99.9 to 135 µg/mL) | 430 to 580 (≈ 99.9 to 135 µg/mL) | 430 to 580 (≈ 99.9 to 135 µg/mL) | 430 to 580 (≈ 99.9 to 135 µg/mL) | 430 to 580 (≈ 99.9 to 135 µg/mL) | C=C1C2C[C@H]3[C@@H](C)CC[C@@]3(C(C)=CC2=O)[C@@H]1O
4 | 430 to 580 (≈ 109 to 146 µg/mL) | 430 to 580 (≈ 109 to 146 µg/mL) | 430 to 580 (≈ 109 to 146 µg/mL) | 430 to 580 (≈ 109 to 146 µg/mL) | 430 to 580 (≈ 109 to 146 µg/mL) | 430 to 580 (≈ 109 to 146 µg/mL) | 430 to 580 (≈ 109 to 146 µg/mL) | 430 to 580 (≈ 109 to 146 µg/mL) | 430 to 580 (≈ 109 to 146 µg/mL) | 430 to 580 (≈ 109 to 146 µg/mL) | CC1(C)C/C=C2/CCC(O)C(C)(CC3OC31)OC2 (racemic)
5 | 430 to 580 (≈ 126 to 170 µg/mL) | 430 to 580 (≈ 126 to 170 µg/mL) | 430 to 580 (≈ 126 to 170 µg/mL) | 430 to 580 (≈ 126 to 170 µg/mL) | 430 to 580 (≈ 126 to 170 µg/mL) | 430 to 580 (≈ 126 to 170 µg/mL) | 430 to 580 (≈ 126 to 170 µg/mL) | 430 to 580 (≈ 126 to 170 µg/mL) | 430 to 580 (≈ 126 to 170 µg/mL) | 430 to 580 (≈ 126 to 170 µg/mL) | COC(=O)[C@@]1(C)[C@]2(C)CC(=O)[C@@]1(O)CC1=C2C(=O)C[C@@H]1C
6 | 430 to 580 (≈ 102 to 137 µg/mL) | 430 to 580 (≈ 102 to 137 µg/mL) | 430 to 580 (≈ 102 to 137 µg/mL) | 430 to 580 (≈ 102 to 137 µg/mL) | 430 to 580 (≈ 102 to 137 µg/mL) | 430 to 580 (≈ 102 to 137 µg/mL) | 430 to 580 (≈ 102 to 137 µg/mL) | 430 to 580 (≈ 102 to 137 µg/mL) | 430 to 580 (≈ 102 to 137 µg/mL) | 430 to 580 (≈ 102 to 137 µg/mL) | CC1(C)/C=C/C[C@@]2(C)OC/C(=C\C1)CC[C@@H]2O
7 | 430 to 580 (≈ 94.8 to 128 µg/mL) | 430 to 580 (≈ 94.8 to 128 µg/mL) | 430 to 580 (≈ 94.8 to 128 µg/mL) | 430 to 580 (≈ 94.8 to 128 µg/mL) | 430 to 580 (≈ 94.8 to 128 µg/mL) | 430 to 580 (≈ 94.8 to 128 µg/mL) | 430 to 580 (≈ 94.8 to 128 µg/mL) | 430 to 580 (≈ 94.8 to 128 µg/mL) | 430 to 580 (≈ 94.8 to 128 µg/mL) | 430 to 580 (≈ 94.8 to 128 µg/mL) | C/C1=C/CC/C(CO)=C/CC(C)(C)/C=C/C1
8 | 430 to 580 (≈ 107 to 144 µg/mL) | 430 to 580 (≈ 107 to 144 µg/mL) | 430 to 580 (≈ 107 to 144 µg/mL) | 430 to 580 (≈ 107 to 144 µg/mL) | 430 to 580 (≈ 107 to 144 µg/mL) | 430 to 580 (≈ 107 to 144 µg/mL) | 430 to 580 (≈ 107 to 144 µg/mL) | 430 to 580 (≈ 107 to 144 µg/mL) | 430 to 580 (≈ 107 to 144 µg/mL) | 430 to 580 (≈ 107 to 144 µg/mL) | C[C@H]1CC=C2[C@H]1C[C@]1(O)C(=O)C[C@@]2(C)[C@]1(C)C=O
9 | 430 to 580 (≈ 108 to 145 µg/mL) | 430 to 580 (≈ 108 to 145 µg/mL) | 430 to 580 (≈ 108 to 145 µg/mL) | 430 to 580 (≈ 108 to 145 µg/mL) | 430 to 580 (≈ 108 to 145 µg/mL) | 430 to 580 (≈ 108 to 145 µg/mL) | 430 to 580 (≈ 108 to 145 µg/mL) | 430 to 580 (≈ 108 to 145 µg/mL) | 430 to 580 (≈ 108 to 145 µg/mL) | 430 to 580 (≈ 108 to 145 µg/mL) | C[C@H]1CC=C2[C@H]1C[C@]1(O)C(=O)C[C@@]2(C)[C@]1(C)CO
